Screens from PubChem.
In the library only some 3.4% were active in any assay of this set; here they are far more common.
PHOSPHO1 block – PHOSPHO1 (human) inhibition; recombinant PHOSPHO1, absorbance phosphatase assay; inhibition, % at 13.3 µM; 290,000 tested, 1.1% active; AID 1565; in the data active = inhibition above about 60%
Wee1 degr inh – inhibitors of human Wee1 degradation. HeLa Luc-Wee1K328M stability, luciferase luminescence; 100% = proteasome inhibitor MG132 effect. reporter increase, % at 5 µM. 220,000 tested, 1.2% active. AID 1321;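 active = activation above the mean of all tested compounds plus 3 SD, set per screening run, cut at about 8.8% in these data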;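 note: cells exposed to compound for 20 h before luminescence read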
Runt-CBFb FRET – Runt domain-CBFb interaction inhibition; Q01196+Q13951; Cerulean-Runt/Venus-CBFb FRET ratio 530/480, 1 h; inhibition, % at 20 µM; 220,000 tested, 0.46% active; AID 1496;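 active = inhibition over about 50% at 20 µM in the single-dose screen, limit read from the data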
Target sequence (Q01196 whole entry, looked up, the tested form may be a part): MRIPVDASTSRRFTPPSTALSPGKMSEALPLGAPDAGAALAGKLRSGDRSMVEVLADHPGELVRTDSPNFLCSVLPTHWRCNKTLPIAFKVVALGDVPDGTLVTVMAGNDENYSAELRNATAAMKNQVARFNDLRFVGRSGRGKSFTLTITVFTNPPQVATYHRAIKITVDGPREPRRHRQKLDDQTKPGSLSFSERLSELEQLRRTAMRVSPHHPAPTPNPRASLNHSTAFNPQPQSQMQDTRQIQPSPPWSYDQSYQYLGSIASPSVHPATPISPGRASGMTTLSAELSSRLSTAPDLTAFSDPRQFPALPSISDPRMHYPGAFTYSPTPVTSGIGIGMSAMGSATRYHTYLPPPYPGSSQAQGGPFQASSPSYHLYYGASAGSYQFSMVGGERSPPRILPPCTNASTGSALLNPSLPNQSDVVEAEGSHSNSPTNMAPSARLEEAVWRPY
Target sequence (Q13951 whole entry, looked up, the tested form may be a part): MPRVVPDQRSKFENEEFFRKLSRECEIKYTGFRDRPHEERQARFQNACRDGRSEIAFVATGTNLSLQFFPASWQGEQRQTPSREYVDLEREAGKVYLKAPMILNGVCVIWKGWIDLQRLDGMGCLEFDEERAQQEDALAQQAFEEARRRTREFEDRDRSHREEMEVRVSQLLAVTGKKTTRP
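Measured by: fluorescence energy transfer, 422 nm excitation, 530/480 nm emission; Assay system: Cerulean-Runt domain; Medium: Tris pH 7.5 buffer with BSA; Measure: loss of energy transfer signal; Controls: 5 µM unlabeled CBFb as full-inhibition high control; Incubation: protein complex preformed 1 h, compound exposure 1 h, room temperature, dark.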
Runt-SMMHC FRET – blocks binding of human RUNX1 Runt domain to CBFb-SMMHC; Cerulean-Runt/Venus-CBFb-SMMHC FRET ratio 530/480, 1 h; inhibition, % at 20 µM; 220,000 tested, 0.74% active; Q01196+Q13951;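 active = mean inhibition across duplicate retests at 20 µM reaching about 50%, limit read from the data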;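 note: inhibitors lower the FRET ratio by blocking Runt binding to CBFb-SMMHC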
RanGTP-Impb inh – inhibitors of RanGTP-importin-beta interaction, primary screen, biochemical, FRET, CFP-Ran, YFP-importin-beta, homogeneous | cell-free CFP-Ran/YFP-importin-beta FRET ratio | 300,000 tested, 1.1% active | AID 2216 | inhibition, % (test concentration not listed);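 active = more than half of the replicate wells show a fall in the fluorescence ratio signal beyond about 16%, limit read from the data, passing the limit was not always enough; inconclusive = exactly half of the replicate wells pass the set limit; inactive = fewer than half of replicates pass the limit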
HMGR II inh – E. faecalis class II HMG-CoA reductase inhibition. purified E. faecalis HMGR, NADPH absorbance 340 nm kinetic. inhibition, % at 10 µM. 190,000 tested, 0.41% active;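 active = inhibition above a set limit, the median over all tested compounds plus 3 SD, cut at about 9.5% in these data; inconclusive = no clear call, values can overlap the other calls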;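 note: enzyme runs in reverse so mevalonate oxidation gives rising NADPH absorbance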
Wee1 stab conf – confirmation of human Wee1 degradation inhibitors; activation, % at 5 µM; shares compounds with Wee1 degr inh; 1,100 tested, 4% active; HeLa Luc-Wee1K328M degradation, luminescence; vehicle 0%, proteasome-blocked wells 100%; in the data active = activation above about 8.9%
Each line names hits and unclear results; the compound was inactive in the other large screens (follow-up assays come after a bar, where shown).

Cc1ccsc1/C=N/Nc1nc2ccccc2s1	Wee1 degr inh 14, RanGTP-Impb inh inconclusive | Wee1 stab conf inactive
CCC(=O)Nc1ccc(-c2nc3ccccc3c(=O)o2)cc1	Wee1 degr inh 12.6 | Wee1 stab conf inactive
CC(=O)Nc1cccc(-c2csc(Nc3ncccn3)n2)c1	Wee1 degr inh 13 | Wee1 stab conf inactive
Nc1nc(CN2CCN(Cc3ccc4c(c3)OCO4)CC2)nc(Nc2ccccc2)n1	none
CCc1ccc(NC(=O)Cn2nc(C)n3cccc3c2=O)cc1	none (no result: Wee1 degr inh, Runt-CBFb FRET, Runt-SMMHC FRET, HMGR II inh)
COc1ccc(/C=N/Nc2nc3ccccc3s2)cc1O	none
O=C(O)/C=C/c1coc2ccc(F)cc2c1=O	none
COc1cccc(-c2nn(-c3ccc(F)cc3)cc2C(=O)NCC2CCCO2)c1 (centres undefined)	none (no result: PHOSPHO1 block, Wee1 degr inh, Runt-CBFb FRET, Runt-SMMHC FRET, HMGR II inh)
CC(=O)N1CCc2c(sc(NC(=O)CN3C(=O)c4ccccc4C3=O)c2C(N)=O)C1	none
COc1cc(OC)c(C2=NOC(C(=O)NCc3ccc4c(c3)OCO4)C2)cc1Cl (centres undefined)	none
Cc1ccc(NC2=CC(=O)CC(c3ccc(Cl)cc3)C2)cc1 (centres undefined)	Wee1 degr inh 15, RanGTP-Impb inh 35 | Wee1 stab conf inactive
S=C(NCc1ccccc1)N1CCN(c2ccccc2)CC1	none
O=C(/C=C/c1ccc(Cl)c(Cl)c1)N1CCc2ccccc21	Wee1 degr inh 19.1 | Wee1 stab conf inactive
COc1ccc(NC(=O)NNC(=O)COc2ccc(Cl)cc2C)cc1OC	none (no result: Wee1 degr inh, Runt-CBFb FRET, Runt-SMMHC FRET, HMGR II inh)
CC1=C(C(=O)OCC2CCCO2)C(c2ccc(Cl)cc2)NC(=O)N1 (centres undefined)	Wee1 degr inh 12 | Wee1 stab conf inactive
Cc1cc(N(CC(=O)NC2CC2)S(C)(=O)=O)ccc1Br	none
O=C(O)C(C/C(=N/O)c1ccc(Br)cc1)P(=O)(c1ccccc1)c1ccccc1 (centres undefined)	none (no result: HMGR II inh)
CCc1cccc(CC)c1N(COC)C(=O)Cn1ccccc1=N	Wee1 degr inh 13, RanGTP-Impb inh inconclusive | Wee1 stab conf inactive
COc1ccc(-c2n[nH]c(=S)n2/N=C/C=C/c2ccccc2OC)cc1	Wee1 degr inh 11.2 | Wee1 stab conf inactive
Cc1ccc(CSCC(=O)N2CCOCC2)cc1	Wee1 degr inh 13 | Wee1 stab conf inactive
COc1ccc(N(CC(=O)Nc2c(C)n(C)n(-c3ccccc3)c2=O)S(=O)(=O)c2ccc(F)cc2)cc1	Wee1 degr inh 13 | Wee1 stab conf inactive
Cc1ccc(-c2csc(Nc3ccccn3)n2)cc1	none (no result: Wee1 degr inh, Runt-CBFb FRET, Runt-SMMHC FRET, HMGR II inh)
Cc1ccc2cc(CN(C(=O)c3ccco3)c3ccccc3)c(=O)[nH]c2c1	none
CN(Cc1nccn1C)C(=O)CC1C(=O)NCCN1Cc1cccc(Oc2ccccc2)c1 (centres undefined)	Wee1 degr inh 11.9 | Wee1 stab conf inactive
CCc1cccc(CC)c1N(COC)C(=O)Cn1nnc2ccccc21	none
CCNS(=O)(=O)c1ccc(NS(=O)(=O)c2cc(C)ccc2C)cc1	Wee1 degr inh 13 | Wee1 stab conf inactive
CCCCCCCCCn1c2c(c(=N)c3c1CCC3)CCCC2	Wee1 degr inh 11 | Wee1 stab conf inactive
C(=N\Nc1nc2ccccc2s1)/c1cccs1	Wee1 degr inh 14 | Wee1 stab conf inactive
Cc1oc(-c2ccccc2Cl)nc1CS(=O)CC(=O)N1CCN(c2ccccc2)CC1 (centres undefined)	none (no result: Wee1 degr inh, Runt-CBFb FRET, Runt-SMMHC FRET, HMGR II inh)
C(=N\Nc1nc2ccccc2s1)/c1ccco1	Wee1 degr inh 12 | Wee1 stab conf inactive
O=C(CN1C(=O)CCS(=O)(=O)c2ccccc21)Nc1ccccc1F	none (no result: Wee1 degr inh, Runt-CBFb FRET, Runt-SMMHC FRET, HMGR II inh)
COc1ccc(NC(=O)CCN2C(=O)C3C4CCC(C4)C3C2=O)cc1 (centres undefined)	Wee1 degr inh 11.9 | Wee1 stab conf inactive
CCOC(=O)CN(C(=O)COc1ccc2c(C)cc(=O)oc2c1)c1ccc(OCC)cc1	Wee1 degr inh 13.0 | Wee1 stab conf inactive
CSc1nc(-c2ccccc2)nc(N2CCCC2)c1C(C)=O	none
Cc1cc(C)n2nc(C(=O)NCc3ccco3)cc2n1	Wee1 degr inh 17.4 | Wee1 stab conf inactive
CC(C)(C)OC(=O)C(Cl)(C(=O)OC(C)(C)C)c1ccc2nnnn2n1	Wee1 degr inh 11 | Wee1 stab conf inactive
